According to ChEMBL document CHEMBL2169746, “Design, synthesis, and antitumor evaluation of 2,4,6-triaryl pyridines containing chlorophenyl and phenolic moiety” (Eur J Med Chem, 2012):

What was measured:
[1] = target: DNA topoisomerase 2-alpha (Homo sapiens) (UniProt P11388); experiment: Inhibition of human DNA topoisomerase-2alpha-mediated relaxation of supercoiled pBR322 at 20 uM after 30 mins using ethidium bromide staining by agarose gel electrophoresis
Summary of the method: (§1)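 200 ng supercoiled pBR322 with 1 unit human topo IIα, with or without compound. Buffer was 10 mM Tris-HCl pH 7.9, 50 mM NaCl, 5 mM MgCl₂, 1 mM EDTA, 1 mM ATP and bovine serum albumin. Incubated 30 min at 30 °C, stopped with EDTA. Products run on 1% agarose gel, 25 V, 4 h, TAE buffer. Compound stocks 20 mM in DMSO.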

T47D = experiment: Cytotoxicity against human T47D cells after 2 days by cell counting kit-8 analysis; assay type: functional, cell-based; conditions: 48 h
Summary of the method: (§2)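 Cells grown per supplier's instructions, seeded at 2-4 × 10⁴ cells/well and incubated overnight in medium with 10% FBS at 37 °C, 5% CO₂. On day 2, after 4 h FBS starvation, medium was replaced with medium containing graded compound concentrations. Absorbance read at 450 nm. IC50 from a four-parameter logistic fit. Three independent experiments in triplicate, mean ± S.D.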

HCT-15 = experiment: Cytotoxicity against human HCT15 cells after 2 days by cell counting kit-8 analysis; assay type: functional, cell-based; conditions: HCT-15, 48 h; summary of the method: as §2
DU-145 = experiment: Cytotoxicity against human DU145 cells after 2 days by cell counting kit-8 analysis; assay type: functional, cell-based; conditions: DU-145, 48 h; summary of the method: as §2
HEK293 = experiment: Cytotoxicity against human HEK293 cells after 2 days by cell counting kit-8 analysis; assay type: cell-based; conditions: HEK293, 48 h; summary of the method: as §2
[2] = target: DNA topoisomerase 2-alpha (Homo sapiens) (UniProt P11388); experiment: Inhibition of human DNA topoisomerase-2alpha-mediated relaxation of supercoiled pBR322 at 100 uM after 30 mins using ethidium bromide staining by agarose gel electrophoresis; summary of the method: as §1
[3] = target: T1, DNA topoisomerase 1 (Homo sapiens) (UniProt P11387); experiment: Inhibition of recombinant human DNA topoisomerase-1-mediated relaxation of supercoiled pBR322 at 100 uM after 30 mins using ethidium bromide staining by agarose gel electrophoresis
T1 sequence (whole entry): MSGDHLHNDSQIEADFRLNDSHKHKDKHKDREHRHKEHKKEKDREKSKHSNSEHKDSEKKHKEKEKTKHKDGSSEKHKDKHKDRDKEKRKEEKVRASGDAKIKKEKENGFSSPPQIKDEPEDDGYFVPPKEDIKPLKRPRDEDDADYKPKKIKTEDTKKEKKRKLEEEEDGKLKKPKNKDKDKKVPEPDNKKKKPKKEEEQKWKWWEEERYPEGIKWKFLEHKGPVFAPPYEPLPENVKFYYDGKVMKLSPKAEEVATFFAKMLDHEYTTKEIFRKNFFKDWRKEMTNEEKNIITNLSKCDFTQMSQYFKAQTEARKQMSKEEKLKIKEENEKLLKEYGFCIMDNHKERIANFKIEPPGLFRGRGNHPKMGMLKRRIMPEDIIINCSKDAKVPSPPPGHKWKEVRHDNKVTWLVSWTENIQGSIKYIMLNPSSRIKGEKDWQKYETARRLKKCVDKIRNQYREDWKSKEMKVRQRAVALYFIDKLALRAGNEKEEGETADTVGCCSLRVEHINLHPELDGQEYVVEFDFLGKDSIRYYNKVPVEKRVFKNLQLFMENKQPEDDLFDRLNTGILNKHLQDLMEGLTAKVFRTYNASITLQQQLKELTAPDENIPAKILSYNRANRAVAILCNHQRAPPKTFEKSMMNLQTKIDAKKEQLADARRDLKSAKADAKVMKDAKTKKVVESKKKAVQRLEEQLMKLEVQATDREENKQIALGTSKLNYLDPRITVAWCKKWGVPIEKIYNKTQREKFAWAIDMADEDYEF
Summary of the method: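 Compounds from 20 mM DMSO stocks. 100 ng pBR322 plasmid DNA with 1 unit recombinant human topo I, with or without compound, 37 °C for 30 min. Relaxation buffer was 10 mM Tris-HCl pH 7.9, 150 mM NaCl, 0.1% BSA, 1 mM spermidine. Relaxation of supercoiled DNA assessed by gel imaging.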

Sequence of DNA topoisomerase 2-alpha (Homo sapiens) (P11388 whole entry): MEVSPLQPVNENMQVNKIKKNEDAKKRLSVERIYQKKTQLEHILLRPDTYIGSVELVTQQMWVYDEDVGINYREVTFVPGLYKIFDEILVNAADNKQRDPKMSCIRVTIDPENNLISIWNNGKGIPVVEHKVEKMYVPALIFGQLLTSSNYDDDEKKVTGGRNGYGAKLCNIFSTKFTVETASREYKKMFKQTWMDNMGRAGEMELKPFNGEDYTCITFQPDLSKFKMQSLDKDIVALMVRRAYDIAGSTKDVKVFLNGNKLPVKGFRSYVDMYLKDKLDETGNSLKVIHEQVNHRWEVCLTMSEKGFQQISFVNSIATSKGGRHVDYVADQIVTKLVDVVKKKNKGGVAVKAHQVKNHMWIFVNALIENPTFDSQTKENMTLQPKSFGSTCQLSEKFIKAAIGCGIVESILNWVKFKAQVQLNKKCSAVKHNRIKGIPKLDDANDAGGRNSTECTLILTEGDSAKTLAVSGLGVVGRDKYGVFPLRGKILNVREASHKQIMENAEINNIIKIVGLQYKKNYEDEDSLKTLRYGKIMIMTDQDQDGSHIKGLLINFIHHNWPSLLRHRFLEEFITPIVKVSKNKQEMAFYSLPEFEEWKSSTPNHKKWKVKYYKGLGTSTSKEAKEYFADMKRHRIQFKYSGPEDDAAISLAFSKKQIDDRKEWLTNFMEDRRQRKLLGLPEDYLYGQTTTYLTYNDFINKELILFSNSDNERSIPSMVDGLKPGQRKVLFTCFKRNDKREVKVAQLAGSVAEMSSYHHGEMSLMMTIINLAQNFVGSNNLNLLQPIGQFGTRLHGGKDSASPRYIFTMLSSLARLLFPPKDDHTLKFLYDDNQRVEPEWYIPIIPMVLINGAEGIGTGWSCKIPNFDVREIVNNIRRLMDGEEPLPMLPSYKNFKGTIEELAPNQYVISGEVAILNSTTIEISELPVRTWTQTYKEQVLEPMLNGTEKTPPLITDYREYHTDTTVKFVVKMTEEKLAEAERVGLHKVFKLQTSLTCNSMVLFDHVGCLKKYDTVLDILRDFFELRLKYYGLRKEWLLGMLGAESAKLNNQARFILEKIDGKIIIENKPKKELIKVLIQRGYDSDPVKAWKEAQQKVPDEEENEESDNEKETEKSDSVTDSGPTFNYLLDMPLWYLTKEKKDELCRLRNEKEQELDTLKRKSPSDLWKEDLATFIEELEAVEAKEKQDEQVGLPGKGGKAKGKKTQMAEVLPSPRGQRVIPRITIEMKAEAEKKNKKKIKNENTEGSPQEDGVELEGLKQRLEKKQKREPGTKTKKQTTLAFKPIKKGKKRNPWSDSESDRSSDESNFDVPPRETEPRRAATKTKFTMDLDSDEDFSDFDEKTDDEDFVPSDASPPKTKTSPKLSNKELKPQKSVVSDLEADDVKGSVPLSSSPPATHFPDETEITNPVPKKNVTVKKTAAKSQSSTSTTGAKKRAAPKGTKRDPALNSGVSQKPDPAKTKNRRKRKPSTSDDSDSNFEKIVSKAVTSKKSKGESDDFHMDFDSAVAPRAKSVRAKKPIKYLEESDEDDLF

| Structure (SMILES) | inhibition [1] [%] | inhibition [2] [%] | inhibition [3] [%] | IC50 (T47D) [µM] | IC50 (HCT-15) [µM] | IC50 (DU-145) [µM] | IC50 (HEK293) [µM] |
| --- | --- | --- | --- | --- | --- | --- | --- |
| COc1cc([C@@H]2c3cc4c(cc3[C@@H](O[C@@H]3O[C@@H]5CO[C@@H](C)O[C@H]5[C@H](O)[C@H]3O)[C@H]3COC(=O)[C@H]23)OCO4)cc(OC)c1O [ETOPOSIDE] | 20 | – | – | 2.39 | 1.17 | 1.21 | 1.21 |
| Oc1ccc(-c2cc(-c3cccs3)nc(-c3ccccc3Cl)c2)cc1 | 8.2 | 78.3 | 2.2 | 5.87 | 5.43 | 4.19 | 5.22 |
| Oc1cccc(-c2cc(-c3ccccc3)nc(-c3ccccc3Cl)c2)c1 | 23 | 83 | 3.2 | 2.92 | 2.93 | 1.48 | 1.76 |
| Oc1ccc(-c2cc(-c3ccccn3)nc(-c3ccccc3Cl)c2)cc1 | – | 21.1 | 5.2 | – | – | – | – |
| Oc1ccc(-c2cc(-c3ccc(Cl)cc3)nc(-c3ccco3)c2)cc1 | 36.2 | 84.1 | 15.8 | 6.26 | 7.02 | 7.28 | 5.72 |
| CC[C@@]1(O)C(=O)OCc2c1cc1n(c2=O)Cc2cc3ccccc3nc2-1 [CAMPTOTHECIN] | – | – | – | 1.53 | 1.38 | 1.06 | 1.01 |
| Oc1ccc(-c2cc(-c3ccc(Cl)cc3)nc(-c3ccccn3)c2)cc1 | 13.1 | 66.7 | 12.7 | 25.9 | 21.3 | 22.5 | 27.2 |
| Oc1cccc(-c2cc(-c3ccccn3)nc(-c3ccccc3Cl)c2)c1 | – | 19.1 | 0 | – | – | – | – |
| COc1cccc2c1C(=O)c1c(O)c3c(c(O)c1C2=O)C[C@@](O)(C(=O)CO)C[C@@H]3O[C@H]1C[C@H](N)[C@H](O)[C@H](C)O1 [DOXORUBICIN] | – | – | – | 1.05 | 1.03 | 1.1 | 1.34 |
| Oc1cccc(-c2cc(-c3ccco3)nc(-c3ccccc3Cl)c2)c1 | 8.6 | 77.9 | 0 | 2.01 | 2.23 | 1.63 | 1.86 |
| Oc1ccc(-c2cc(-c3ccccc3)nc(-c3ccccc3Cl)c2)cc1 | 5.5 | 77.5 | 13.6 | 5.46 | 4.99 | 2.8 | 3.93 |
| Oc1ccc(-c2cc(-c3ccco3)nc(-c3ccccc3Cl)c2)cc1 | 7.7 | 77.8 | 3.9 | 5.48 | 5.46 | 5.3 | 4.31 |
| Oc1ccc(-c2cc(-c3ccncc3)nc(-c3ccccc3Cl)c2)cc1 | – | 0 | 9.9 | – | – | – | – |
| Oc1cccc(-c2cc(-c3cccnc3)nc(-c3ccccc3Cl)c2)c1 | – | 0 | 0 | – | – | – | – |
| Oc1ccc(-c2cc(-c3ccc(Cl)cc3)nc(-c3cccnc3)c2)cc1 | 11.9 | 59.1 | 18.8 | 29.3 | 20.7 | 22.8 | 27.4 |
| Oc1ccc(-c2cc(-c3ccncc3)nc(-c3ccc(Cl)cc3)c2)cc1 | – | 2.4 | 5.9 | – | – | – | – |
| Oc1cccc(-c2cc(-c3ccncc3)nc(-c3ccccc3Cl)c2)c1 | – | 0.7 | 0 | – | – | – | – |
| Oc1ccc(-c2cc(-c3cccnc3)nc(-c3ccccc3Cl)c2)cc1 | – | 0 | 0.9 | – | – | – | – |

Further lines, with some results ahead:

| inhibition [1] [%] | inhibition [2] [%] | inhibition [3] [%] | Structure (SMILES) | IC50 (T47D) [µM] | IC50 (HCT-15) [µM] | IC50 (DU-145) [µM] | IC50 (HEK293) [µM] |
| --- | --- | --- | --- | --- | --- | --- | --- |
| 38.3 | 71.6 | 11.7 | Oc1cccc(-c2cc(-c3ccc(Cl)cc3)nc(-c3ccsc3)c2)c1 | 11.5 | 8.85 | 11.6 | 11.2 |
| – | 0 | 27.6 | Oc1cccc(-c2cc(-c3cccnc3)nc(-c3cccc(Cl)c3)c2)c1 | – | – | – | – |
| 29.2 | 80.5 | 4.1 | Oc1ccc(-c2cc(-c3ccsc3)nc(-c3ccccc3Cl)c2)cc1 | 6.11 | 5.83 | 3.89 | 5.93 |
| – | 2.4 | 0.4 | Oc1cccc(-c2cc(-c3cccc(Cl)c3)nc(-c3ccccn3)c2)c1 | – | – | – | – |
| 0.5 | 76.8 | 0 | Oc1ccc(-c2cc(-c3ccccc3)nc(-c3cccc(Cl)c3)c2)cc1 | 4.79 | 6.1 | 5.36 | 2.82 |
| – | 0 | 29.2 | Oc1ccc(-c2cc(-c3ccncc3)nc(-c3cccc(Cl)c3)c2)cc1 | – | – | – | – |
| 54.2 | 75.5 | 15.1 | Oc1cccc(-c2cc(-c3ccc(Cl)cc3)nc(-c3cccs3)c2)c1 | 10.5 | 9.28 | 11.6 | 11.8 |
| 0 | 71.3 | 25.5 | Oc1ccc(-c2cc(-c3cccc(Cl)c3)nc(-c3ccco3)c2)cc1 | 5.22 | 8.02 | 5.75 | 2.88 |
| 15.4 | 80.1 | 26.2 | Oc1cccc(-c2cc(-c3ccsc3)nc(-c3cccc(Cl)c3)c2)c1 | 3.54 | 2.51 | 3.33 | 3.18 |
| – | 13.9 | 0 | Oc1cccc(-c2cc(-c3ccncc3)nc(-c3cccc(Cl)c3)c2)c1 | – | – | – | – |
| 53 | 76.3 | 7.1 | Oc1cccc(-c2cc(-c3ccccc3)nc(-c3ccc(Cl)cc3)c2)c1 | 11.3 | 8.11 | 11.2 | 11.6 |
| 49.1 | 81.1 | 11.5 | Oc1cccc(-c2cc(-c3ccccc3)nc(-c3cccc(Cl)c3)c2)c1 | 3.7 | 2.55 | 2.75 | 3.12 |
| 16.7 | 63.8 | 27.1 | Oc1cccc(-c2cc(-c3ccc(Cl)cc3)nc(-c3ccco3)c2)c1 | 10.5 | 10.2 | 11.4 | 8.19 |
| 4.8 | 70.1 | 5.5 | Oc1cccc(-c2cc(-c3cccc(Cl)c3)nc(-c3ccco3)c2)c1 | 3.57 | 2.46 | 2.02 | 2.53 |
| 10.7 | 78.9 | 2.7 | Oc1cccc(-c2cc(-c3cccs3)nc(-c3ccccc3Cl)c2)c1 | 3.99 | 2.79 | 1.7 | 2.6 |
| 10.6 | 40.4 | 2.8 | Oc1cccc(-c2cc(-c3ccc(Cl)cc3)nc(-c3cccnc3)c2)c1 | 18.1 | 16.8 | 26.8 | 39.5 |
| 12.9 | 51.7 | 8 | Oc1cccc(-c2cc(-c3ccncc3)nc(-c3ccc(Cl)cc3)c2)c1 | 3.33 | 2.63 | 2.51 | 2.89 |
